Data: ChEMBL document CHEMBL1629583, “Establishment of in vitro susceptibility testing methodologies and comparative activities of piperacillin in combination with the penem {beta}-lactamase inhibitor BLI-489” (2009)

Legend:
Type in all cases: functional
[1] = system: Streptococcus pyogenes; experiment: Antimicrobial activity against Streptococcus pyogenes clinical isolate after 18 to 22 hrs by broth microdilution method in presence of beta-lactamase inhibitor Tazobactam
Summary of the method: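 Streptococcal isolates were tested with piperacillin-tazobactam by CLSI broth microdilution in Mueller-Hinton II broth supplemented with 5% lysed horse blood. Inoculum was 10^5 CFU/ml, incubated 18 to 22 h at 35°C in ambient air. Visual endpoint: lowest concentration with complete inhibition.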

[2] = system: Bacteroides fragilis; experiment: Antimicrobial activity against Bacteroides fragilis clinical isolate after 18 to 22 hrs by broth microdilution method in presence of beta-lactamase inhibitor BLI-489
[3] = system: Streptococcus pneumoniae; experiment: Antimicrobial activity against penicillin-susceptible Streptococcus pneumoniae clinical isolate after 18 to 22 hrs by broth microdilution method in presence of beta-lactamase inhibitor BLI-489
Summary of the method: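 Streptococci were tested by CLSI broth microdilution in Mueller-Hinton II broth plus 5% lysed horse blood. Piperacillin was serially diluted with BLI-489 fixed at a constant 4 μg/ml. Inoculum was 10^5 CFU/ml, with 18 to 22 h at 35°C in ambient air. MIC was the lowest concentration completely inhibiting growth by eye.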

[4] = system: Klebsiella oxytoca; experiment: Antimicrobial activity against Klebsiella oxytoca clinical isolate after 18 to 22 hrs by broth microdilution method in presence of beta-lactamase inhibitor BLI-489
Summary of the method: (§1)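 CLSI broth microdilution in Mueller-Hinton II broth. Serial dilutions of piperacillin were tested with BLI-489 held at a constant 4 μg/ml. Inoculum was 10^5 CFU/ml. Plates were incubated 18 to 22 h at 35°C in ambient air. MIC was the lowest concentration giving complete growth inhibition by unaided eye.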

[5] = system: Enterococcus gallinarum; experiment: Antimicrobial activity against Enterococcus gallinarum clinical isolate after 18 to 22 hrs by broth microdilution method in presence of beta-lactamase inhibitor BLI-489; summary of the method: as §1
[6] = system: Parvimonas micra; experiment: Antimicrobial activity against Peptostreptococcus micros clinical isolate after 18 to 22 hrs by broth microdilution method in presence of beta-lactamase inhibitor BLI-489
[7] = system: Providencia stuartii; experiment: Antimicrobial activity against Providencia stuartii clinical isolate after 18 to 22 hrs by broth microdilution method in presence of beta-lactamase inhibitor Tazobactam
Summary of the method: (§2)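 Piperacillin-tazobactam was tested by CLSI broth microdilution in Mueller-Hinton II broth against clinical isolates. Inoculum was 10^5 CFU/ml, with 18 to 22 h incubation at 35°C in ambient air. MIC was read as the lowest concentration completely inhibiting visible growth.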

[8] = system: Acinetobacter junii; experiment: Antimicrobial activity against Acinetobacter junii clinical isolate after 18 to 22 hrs by broth microdilution method in presence of beta-lactamase inhibitor BLI-489
Summary of the method: (§3)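 CLSI broth microdilution in Mueller-Hinton II broth. Piperacillin serial dilutions were combined with BLI-489 held constant at 4 μg/ml. Inoculum was 10^5 CFU/ml. Plates were incubated 18 to 22 h at 35°C in ambient air. MIC was the lowest concentration completely inhibiting growth seen by the unaided eye. Piperacillin-tazobactam interpretive criteria were applied.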

[9] = system: Enterococcus faecalis; experiment: Antimicrobial activity against Enterococcus faecalis clinical isolate after 18 to 22 hrs by broth microdilution method in presence of beta-lactamase inhibitor BLI-489; summary of the method: as §3
[10] = system: Enterococcus faecium; experiment: Antimicrobial activity against Enterococcus faecium clinical isolate after 18 to 22 hrs by broth microdilution method in presence of beta-lactamase inhibitor Tazobactam; summary of the method: as §2
[11] = system: Acinetobacter haemolyticus; experiment: Antimicrobial activity against Acinetobacter haemolyticus clinical isolate after 18 to 22 hrs by broth microdilution method in presence of beta-lactamase inhibitor Tazobactam
Summary of the method: (§4)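 Piperacillin-tazobactam was tested on recent clinical isolates by CLSI broth microdilution in Mueller-Hinton II broth, with tazobactam at constant 4 μg/ml. Wells held 10^5 CFU/ml and were incubated 18 to 22 h at 35°C in ambient air. MIC was the lowest concentration with no growth visible to the unaided eye.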

[12] = system: Pseudomonas aeruginosa; experiment: Antimicrobial activity against Pseudomonas aeruginosa clinical isolate after 18 to 22 hrs by broth microdilution method in presence of beta-lactamase inhibitor Tazobactam; summary of the method: as §2
[13] = system: Providencia stuartii; experiment: Antimicrobial activity against Providencia stuartii clinical isolate after 18 to 22 hrs by broth microdilution method in presence of beta-lactamase inhibitor BLI-489; summary of the method: as §1
[14] = system: Streptococcus agalactiae; experiment: Antimicrobial activity against Streptococcus agalactiae clinical isolate after 18 to 22 hrs by broth microdilution method in presence of beta-lactamase inhibitor BLI-489
Summary of the method: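 Streptococci were tested by CLSI broth microdilution in Mueller-Hinton II broth plus 5% lysed horse blood. Piperacillin dilutions contained a constant 4 μg/ml BLI-489. Inoculum was 10^5 CFU/ml, incubated 18 to 22 h at 35°C in air. MIC was the lowest concentration with no visible growth.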

[15] = system: Haemophilus influenzae; experiment: Antimicrobial activity against beta-lactamase-producing Haemophilus influenzae clinical isolate after 18 to 22 hrs by broth microdilution method in presence of beta-lactamase inhibitor Tazobactam
Summary of the method: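 […] was used for CLSI broth microdilution with piperacillin-tazobactam. Inoculum was 10^5 CFU/ml, incubated 18 to 22 h at 35°C in ambient air. MIC was the lowest concentration with no growth visible to the unaided eye.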

[16] = system: Klebsiella pneumoniae; experiment: Antimicrobial activity against AmpC- producing Klebsiella pneumoniae clinical isolate after 18 to 22 hrs by broth microdilution method in presence of beta-lactamase inhibitor Tazobactam; summary of the method: as §4
[17] = system: Proteus mirabilis; experiment: Antimicrobial activity against Proteus mirabilis clinical isolate after 18 to 22 hrs by broth microdilution method in presence of beta-lactamase inhibitor Tazobactam; summary of the method: as §2
[18] = system: Enterococcus hirae; experiment: Antimicrobial activity against Enterococcus hirae clinical isolate after 18 to 22 hrs by broth microdilution method in presence of beta-lactamase inhibitor BLI-489; summary of the method: as §1
[19] = system: Streptococcus pneumoniae; experiment: Antimicrobial activity against penicillin-resistant Streptococcus pneumoniae clinical isolate after 18 to 22 hrs by broth microdilution method in presence of beta-lactamase inhibitor BLI-489
Summary of the method: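 CLSI broth microdilution in Mueller-Hinton II broth with 5% lysed horse blood. Antibiotic in serial dilution with the β-lactamase inhibitor held at a constant 4 μg/ml. Inoculum 10^5 CFU/ml. Incubated 18 to 22 h at 35°C in ambient air. MIC is the lowest concentration with no growth visible to the eye.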

[20] = system: Staphylococcus epidermidis; experiment: Antimicrobial activity against methicillin-resistant Staphylococcus epidermidis clinical isolate after 18 to 22 hrs by broth microdilution method in presence of beta-lactamase inhibitor Tazobactam
Summary of the method: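 CLSI broth microdilution in Mueller-Hinton II broth. Antibiotic in serial dilution with the β-lactamase inhibitor held at a constant 4 μg/ml. Inoculum 10^5 CFU/ml. Incubated 18 to 22 h at 35°C in ambient air.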

SMILES: CCN1CCN(C(=O)N[C@@H](C(=O)N[C@@H]2C(=O)N3[C@@H]2SC(C)(C)[C@@H]3C(=O)O)c2ccccc2)C(=O)C1=O [PIPERACILLIN]
- MIC50 [1]: 0.03 µg/mL
- MIC90 [1]: 0.06 µg/mL
- MIC50 [2]: 0.25 µg/mL
- MIC90 [2]: 0.5 µg/mL
- MIC [3]: ≤ 4 ng/mL
- MIC50 [3]: ≤ 4 ng/mL
- MIC90 [3]: ≤ 4 ng/mL
- MIC50 [4]: 2 µg/mL
- MIC90 [4]: 8 µg/mL
- MIC50 [5]: 2 µg/mL
- MIC90 [5]: 8 µg/mL
- MIC [6]: ≤ 0.015 µg/mL
- MIC50 [6]: ≤ 0.015 µg/mL
- MIC90 [6]: ≤ 0.015 µg/mL
- MIC50 [7]: 2 µg/mL
- MIC90 [7]: 16 µg/mL
- MIC50 [8]: 4 µg/mL
- MIC90 [8]: 16 µg/mL
- MIC50 [9]: 2 µg/mL
- MIC90 [9]: 4 µg/mL
- MIC50 [10]: 32 µg/mL
- MIC90 [10]: > 128 µg/mL
- MIC50 [11]: ≤ 0.12 µg/mL
- MIC90 [11]: 32 µg/mL
- MIC50 [12]: 16 µg/mL
- MIC90 [12]: > 128 µg/mL
- MIC50 [13]: 1 µg/mL
- MIC90 [13]: 8 µg/mL
- MIC50 [14]: ≤ 4 ng/mL
- MIC90 [14]: 0.03 µg/mL
- MIC50 [15]: 8 ng/mL
- MIC90 [15]: 0.03 µg/mL
- MIC50 [16]: 32 µg/mL
- MIC90 [16]: > 128 µg/mL
- MIC50 [17]: 0.25 µg/mL
- MIC90 [17]: 2 µg/mL
- MIC50 [18]: 2 µg/mL
- MIC90 [18]: 8 µg/mL
- MIC50 [19]: 2 µg/mL
- MIC90 [19]: 4 µg/mL
- MIC50 [20]: 1 µg/mL
- MIC90 [20]: 8 µg/mL
